Source: ChEMBL document CHEMBL4619817, “Stereochemical Differences in Fluorocyclopropyl Amides Enable Tuning of Btk Inhibition and Off-Target Activity” (ACS Med Chem Lett, 2020)

Legend:
[1] = Lipophilicity, logD of compound at 7.4 by the LC/MS based microscale shake flask method; assay type: physicochemical; conditions: octanol/water, pH 7.4
How it was run: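 LogD measured by high-throughput microscale shake flask with LC tandem MS quantitation.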

[2] = Metabolic stability in human liver microsomes assessed as intrinsic clearance at 1 uM measured upto 60 mins by LC-MS/MS analysis; assay type: ADME, Microsome; conditions: read-out: CLH
[3] = Metabolic stability in rat liver microsomes assessed as intrinsic clearance at 1 uM measured upto 60 mins by LC-MS/MS analysis; assay type: ADME, Microsome; conditions: read-out: CLH
[4] = Apparent permeability from apical to basolateral side in MDCK cells at 10 uM incubated for 3 hrs by LC-MS/MS analysis; assay type: ADME, cell-based, Canis lupus familiaris; conditions: dog
[5] = Clearance in Sprague-Dawley rat at 0.2 mg/kg, iv measured upto 8 hrs by LC-MS/MS analysis; assay type: ADME, organism-based; conditions: in vivo
[6] = Oral bioavailability in Sprague-Dawley rat at 1 mg/kg measured upto 8 hrs by LC-MS/MS analysis; assay type: ADME, organism-based; conditions: in vivo
[7] = Unbound clearance in Sprague-Dawley rat at 1 mg/kg, po measured upto 8 hrs by LC-MS/MS analysis; assay type: ADME, organism-based; conditions: in vivo
[8] = Clearance in Beagle dog at 1 mg/kg, iv measured upto 24 hrs by LC-MS/MS analysis; assay type: ADME, organism-based, Canis lupus familiaris; conditions: in vivo
[9] = Oral bioavailability in Beagle dog at 2 mg/kg measured upto 24 hrs by LC-MS/MS analysis; assay type: ADME, organism-based, Canis lupus familiaris; conditions: in vivo
[10] = Metabolic stability in dog Hepatocyte assessed as intrinsic clearance at 1 uM measured upto 60 mins by LC-MS/MS analysis; assay type: ADME, cell-based, Canis lupus familiaris; conditions: hepatocytes, read-out: CLH
[11] = Metabolic stability in rat Hepatocyte assessed as intrinsic clearance at 1 uM measured upto 60 mins by LC-MS/MS analysis; assay type: ADME, cell-based; conditions: hepatocytes, read-out: CLH
[12] = Metabolic stability in human Hepatocyte assessed as intrinsic clearance at 1 uM measured upto 60 mins by LC-MS/MS analysis; assay type: ADME, cell-based; conditions: hepatocytes, read-out: CLH
[13] = Metabolic stability in dog liver microsomes assessed as intrinsic clearance at 1 uM measured upto 60 mins by LC-MS/MS analysis; assay type: ADME, Canis lupus familiaris, Microsome; conditions: read-out: CLH
[14] = Metabolic stability in human Hepatocyte assessed as compound hydrolysis at 5 uM incubated for 3 hrs by LC-MS/MS analysis; assay type: ADME, cell-based; conditions: hepatocytes, read-out: Drug degradation
How it was run: (§1)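 Compound incubated at 5 μM in cryopreserved hepatocytes (∼1.0 × 10^6 cells/mL) for 3 h; percent amide hydrolysis determined.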

[15] = Metabolic stability in rat Hepatocyte assessed as compound hydrolysis at 5 uM incubated for 3 hrs by LC-MS/MS analysis; assay type: ADME, cell-based; conditions: hepatocytes, read-out: Drug degradation; how it was run: as §1
[16] = Metabolic stability in dog Hepatocyte assessed as compound hydrolysis at 5 uM incubated for 3 hrs by LC-MS/MS analysis; assay type: ADME, cell-based, Canis lupus familiaris; conditions: hepatocytes, read-out: Drug degradation; how it was run: as §1
[17] = Oral bioavailability in Beagle dog at 5 mg/kg measured upto 24 hrs by LC-MS/MS analysis; assay type: ADME, organism-based, Canis lupus familiaris; conditions: in vivo

| Structure (SMILES) | logD [1] | CLint scaled at 1 µM [2] | CLint scaled at 1 µM [3] | other results |
| --- | --- | --- | --- | --- |
| Cn1cc(-c2ccnc(-n3ncc4cc(C(C)(C)C)cc(F)c4c3=O)c2CO)cc(NC(=O)[C@@H]2C[C@@H]2F)c1=O | 1.6 | 8 mL/min/kg | 11 mL/min/kg | Papp A→B at 3 h, 10 µM [4]: 12.1 to 12.5 ×10⁻⁶ cm/s; clearance [5]: 15 mL/min/kg; bioavailability [6]: 40%; CL free [7]: 326 mL/min/kg; clearance [8]: 2 mL/min/kg; bioavailability [9]: 123%; CLint scaled at 1 µM [10]: < 21 mL/min/kg; CLint scaled at 1 µM [11]: 11 mL/min/kg; CLint scaled at 1 µM [12]: 6.2 mL/min/kg; CLint scaled at 1 µM [13]: 20 mL/min/kg; metabolised at 3 h, 5 µM [14]: ≤ 1%; metabolised at 3 h, 5 µM [15]: ≤ 1%; metabolised at 3 h, 5 µM [16]: ≤ 1% |
| Cn1cc(-c2ccnc(N3CCn4c(cc5c4CC(C)(C)C5)C3=O)c2CO)cc(NC(=O)C2(F)CC2)c1=O | 2.5 | – | – | – |
| Cn1cc(-c2cc(F)cc(-n3ncc4cc(C(C)(C)C)cc(F)c4c3=O)c2CO)cc(NC(=O)[C@H]2C[C@H]2F)c1=O | 2 | – | – | – |
| Cn1cc(-c2ccnc(N3CCc4c(cc5n4CCCC5)C3=O)c2CO)cc(NC(=O)C2CC2)c1=O | 1.2 | 9.8 mL/min/kg | 20 mL/min/kg | – |
| Cn1cc(-c2ccnc(N3CCn4c(cc5c4CC(C)(C)C5)C3=O)c2CO)cc(NC(=O)C2COC2)c1=O | 2.2 | – | – | – |
| Cn1cc(-c2ccnc(-n3ncc4cc(C(C)(C)C)cc(F)c4c3=O)c2CO)cc(NC(=O)C2CC2)c1=O | 2.5 | 3.2 mL/min/kg | 13 mL/min/kg | Papp A→B at 3 h, 10 µM [4]: 13.5 ×10⁻⁶ cm/s |
| Cn1cc(-c2ccnc(N3CCn4c(cc5c4CC(C)(C)C5)C3=O)c2CO)cc(NC(=O)C2(O)CC2)c1=O | 1.8 | – | – | – |
| Cn1cc(-c2ccnc(N3CCn4c(cc5c4CC(C)(C)C5)C3=O)c2CO)cc(NC(=O)c2cccnc2)c1=O | 2 | – | – | – |
| Cn1cc(-c2ccnc(N3CCn4c(cc5c4CC(C)(C)C5)C3=O)c2CO)cc(NC(=O)[C@@H]2C[C@@H]2F)c1=O | 2.5 | – | – | – |
| Cn1cc(-c2ccnc(N3CCn4c(cc5c4CC(C)(C)C5)C3=O)c2CO)cc(NC(=O)[C@H]2C[C@H]2F)c1=O | 2.3 | – | – | – |
| Cn1cc(-c2ccnc(N3CCn4c(cc5c4CC(C)(C)C5)C3=O)c2CO)cc(NC(=O)C2CC2)c1=O | 3 | 5.3 mL/min/kg | 7.2 mL/min/kg | – |
| Cn1cc(-c2ccnc(N3CCn4c(cc5c4CC(C)(C)C5)C3=O)c2CO)cc(NC(=O)[C@@H]2CCCO2)c1=O | 2.1 | – | – | – |
| CC(=O)Nc1cc(-c2ccnc(N3CCn4c(cc5c4CC(C)(C)C5)C3=O)c2CO)cn(C)c1=O | 2.1 | – | – | – |
| Cn1nc(-c2ccnc(-n3ncc4cc(C(C)(C)C)cc(F)c4c3=O)c2CO)cc(NC(=O)[C@@H]2C[C@@H]2F)c1=O | 1.7 | 7.4 mL/min/kg | 16 mL/min/kg | – |
| Cn1cc(-c2ccnc(-n3ncc4cc(C(C)(C)C)cc(F)c4c3=O)c2CO)nc(NC(=O)[C@@H]2C[C@@H]2F)c1=O | 1.3 | < 3.9 mL/min/kg | 13 mL/min/kg | – |
| Cn1cc(-c2ccnc(-n3ncc4c5c(sc4c3=O)CCCC5)c2CO)cc(NC(=O)C2CC2)c1=O | 2.1 | 7.4 mL/min/kg | 8.4 mL/min/kg | – |
| CCCC(=O)Nc1cc(-c2ccnc(N3CCn4c(cc5c4CC(C)(C)C5)C3=O)c2CO)cn(C)c1=O | 2.6 | – | – | – |
| C[C@H]1CN(C2COC2)CCN1c1ccc(Nc2cc(-c3ccnc(N4CCn5c(cc6c5CC(C)(C)C6)C4=O)c3CO)cn(C)c2=O)nc1 [FENEBRUTINIB] | 1.6 | 9.5 mL/min/kg | 14 mL/min/kg | Papp A→B at 3 h, 10 µM [4]: 15.1 ×10⁻⁶ cm/s; clearance [5]: 22 mL/min/kg; bioavailability [6]: 96%; CL free [7]: 314 mL/min/kg; clearance [8]: 12 mL/min/kg; CLint scaled at 1 µM [10]: < 21 mL/min/kg; CLint scaled at 1 µM [11]: 10 mL/min/kg; bioavailability [17]: 130%; CLint scaled at 1 µM [12]: 9.3 mL/min/kg; CLint scaled at 1 µM [13]: 29 mL/min/kg |

Further lines, with some results ahead:

| logD [1] | CLint scaled at 1 µM [2] | CLint scaled at 1 µM [3] | Structure (SMILES) | other results |
| --- | --- | --- | --- | --- |
| 3 | 8.5 mL/min/kg | 14 mL/min/kg | Cn1cc(-c2ccnc(-n3ncc4cc(C(C)(C)C)cc(F)c4c3=O)c2CO)cc(NC(=O)[C@H]2C[C@@H]2F)c1=O | Papp A→B at 3 h, 10 µM [4]: 10.8 ×10⁻⁶ cm/s |
| 2.5 | 4.6 mL/min/kg | 15 mL/min/kg | Cn1cc(-c2ccnc(-n3ncc4cc(C(C)(C)C)cc(F)c4c3=O)c2CO)cc(NC(=O)[C@@H]2C[C@H]2F)c1=O | Papp A→B at 3 h, 10 µM [4]: 14 ×10⁻⁶ cm/s |
| 3.3 | – | – | Cn1cc(-c2ccnc(N3CCn4c(cc5c4CC(C)(C)C5)C3=O)c2CO)cc(NC(=O)C2CCC2)c1=O | – |
| 1.5 | – | – | COCC(=O)Nc1cc(-c2ccnc(N3CCn4c(cc5c4CC(C)(C)C5)C3=O)c2CO)cn(C)c1=O | – |
| 3.2 | – | – | CC(C)C(=O)Nc1cc(-c2ccnc(N3CCn4c(cc5c4CC(C)(C)C5)C3=O)c2CO)cn(C)c1=O | – |
| 2.8 | – | – | Cn1cc(-c2cc(F)cc(-n3ncc4cc(C(C)(C)C)cc(F)c4c3=O)c2CO)cc(NC(=O)[C@@H]2C[C@@H]2F)c1=O | – |
| 3.4 | – | – | Cn1cc(-c2ccnc(N3CCn4c(cc5c4CC(C)(C)C5)C3=O)c2CO)cc(NC(=O)CC2CC2)c1=O | – |
| 2.3 | – | – | Cn1cc(-c2ccnc(N3CCn4c(cc5c4CC(C)(C)C5)C3=O)c2CO)cc(NC(=O)CN2CCOCC2)c1=O | – |
| 2 | 5.5 mL/min/kg | 11 mL/min/kg | Cn1cc(-c2ccnc(-n3ncc4cc(C(C)(C)C)cc(F)c4c3=O)c2CO)cc(NC(=O)[C@H]2C[C@H]2F)c1=O | Papp A→B at 3 h, 10 µM [4]: 6.4 ×10⁻⁶ cm/s |
| 2.5 | – | – | CCC(=O)Nc1cc(-c2ccnc(N3CCn4c(cc5c4CC(C)(C)C5)C3=O)c2CO)cn(C)c1=O | – |
